Converted amounts (≈) assume the structure as drawn.
What was measured:
Assay type in all cases: functional, cell-based
KB [1] = experiment: Cytotoxicity against human KB cells after 3 days by SRB assay; details: 72 h
Method in brief: (§1)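 Freshly trypsinized cells seeded at 1500–7500 per well, compound added from DMSO-diluted stock. After 3 days attached cells were fixed with cold 50% TCA, stained with 0.4% SRB, bound dye solubilized and read at 562 nm.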

KB [2] = experiment: Cytotoxicity against human vincristine-resistant KB cells overexpressing p-glycoprotein after 3 days by SRB assay; details: 72 h; method in brief: as §1
A549 = experiment: Cytotoxicity against human A549 cells after 3 days by SRB assay; details: A549, 72 h; method in brief: as §1
DU-145 = experiment: Cytotoxicity against human DU145 cells after 3 days by SRB assay; details: DU-145, 72 h; method in brief: as §1

Row | Structure (SMILES) | IC50 (KB [1]) | IC50 (KB [2]) | IC50 (A549) | IC50 (DU-145)
1 | C=C(C)CCC(C[C@@]12C[C@H]3[C@@H](C=C(C)C)[C@@](C(=O)c4ccc(O)c(O)c4)(C1=O)C(=O)[C@@](CC=C(C)C)(C2=O)C3(C)C)C(=C)C (some centres undefined) | 5.7 mg/L (≈ 9.49 µM) | 5.6 mg/L (≈ 9.32 µM) | 4.2 mg/L (≈ 6.99 µM) | 4.1 mg/L (≈ 6.82 µM)
2 | C=C(C)CCC(C[C@]12C[C@@H]3[C@H](C=C(C)C)[C@](C(=O)c4ccc(O)c(O)c4)(C1=O)C(=O)[C@](CC=C(C)C)(C2=O)C3(C)C)C(=C)C (some centres undefined) | 4.4 mg/L (≈ 7.32 µM) | 5.3 mg/L (≈ 8.82 µM) | 4.2 mg/L (≈ 6.99 µM) | 4.2 mg/L (≈ 6.99 µM)
3 | C=C(C)CC[C@H]1C[C@@]23C[C@@H](CC=C(C)C)C(C)(C)[C@@](CC=C(C)C)(C(=O)C(C(=O)c4ccc(O)c(O)c4)=C2OC1(C)C)C3=O | 4.9 mg/L (≈ 8.13 µM) | 5.2 mg/L (≈ 8.63 µM) | 4.5 mg/L (≈ 7.47 µM) | 4.7 mg/L (≈ 7.8 µM)
4 | CC(C)=CCC1=C2O[C@H](C(C)(C)O)C[C@@]23C[C@H](CC=C(C)C)C(C)(C)[C@@](C(=O)C(C)C)(C1=O)C3=O | > 5 mg/L | > 5 mg/L | > 5 mg/L | > 5 mg/L
5 | C=C(C)CC[C@@H]1C[C@]23C[C@H](CC=C(C)C)C(C)(C)[C@](CC=C(C)C)(C(=O)C(C(=O)c4ccc(O)c(O)c4)=C2OC1(C)C)C3=O [CYCLOXANTHOCHYMOL] | 5 mg/L (≈ 8.29 µM) | 4.9 mg/L (≈ 8.13 µM) | 4.5 mg/L (≈ 7.47 µM) | 3.7 mg/L (≈ 6.14 µM)
6 | C=C(C)[C@@H]1C[C@]23C[C@H](CC=C(C)C)C(C)(C)[C@](CC=C(C)C)(C(=O)C(C(=O)c4ccc(O)c(O)c4)=C2O[C@H]1C=C(C)C)C3=O [GARCINIALIPTONE B] | 5.7 mg/L (≈ 9.49 µM) | 6.6 mg/L (≈ 11 µM) | 6.7 mg/L (≈ 11.2 µM) | 7.3 mg/L (≈ 12.2 µM)
7 | C=C(C)CC[C@H](C[C@@H]1C[C@@]2(CC=C(C)C)C(=O)C3=C(O[C@H](C(C)(C)O)C3)[C@](C(=O)c3ccc(O)c(O)c3)(C2=O)C1(C)C)C(=C)C [GARCINIALIPTONE C] | 3.4 mg/L (≈ 5.49 µM) | 4.9 mg/L (≈ 7.92 µM) | 4.3 mg/L (≈ 6.95 µM) | 4.3 mg/L (≈ 6.95 µM)
8 | C=C(C)CC[C@H](C[C@@H]1C[C@]2(CC=C(C)C)C(=O)[C@@](C(=O)c3ccc(O)c(O)c3)(C(=O)C(CC=C(C)C)=C2O)C1(C)C)C(=C)C [GARCINIALIPTONE D] | 3.9 mg/L (≈ 6.47 µM) | 4.6 mg/L (≈ 7.63 µM) | 4.4 mg/L (≈ 7.3 µM) | 3.3 mg/L (≈ 5.47 µM)
9 | CC(C)=CC[C@@H]1C[C@]23C[C@H](CC=C(C)C)C(C)(C)[C@](CC=C(C)C)(C(=O)C(C(=O)c4ccc(O)c(O)c4)=C2OC1(C)C)C3=O [ISOXANTHOCHYMOL] | 4.5 mg/L (≈ 7.47 µM) | 5.2 mg/L (≈ 8.63 µM) | 4.4 mg/L (≈ 7.3 µM) | 4.2 mg/L (≈ 6.97 µM)
10 | CC(=O)O[C@H]1C(=O)[C@@]2(C)[C@H]([C@H](OC(=O)c3ccccc3)[C@]3(O)C[C@H](OC(=O)[C@H](O)[C@@H](NC(=O)c4ccccc4)c4ccccc4)C(C)=C1C3(C)C)[C@]1(OC(C)=O)CO[C@@H]1C[C@@H]2O [PACLITAXEL] | 0.002 mg/L (≈ 0.00234 µM) | > 0.085 mg/L |  | 0.002 mg/L (≈ 0.00234 µM)
